According to ChEMBL document CHEMBL2203269, “Target-Activated Prodrugs (TAPs) for the Autoregulated Inhibition of MMP12” (ACS Med Chem Lett, 2012):
Residues, ends and D or L forms follow the SMILES beside them. *: point of attachment. Benzenesulfonyl(4-Ph) = O=S(=O)(c1ccc(-c2ccccc2)cc1)*; Benzenesulfonyl(4-OMe) = COc1ccc(S(=O)(=O)*)cc1

Legend:
[1] = target: Macrophage metalloelastase (Homo sapiens, UniProt P39900); assay: Inhibition of human MMP12 by FRET reporter assay
Summary of the method: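 Recombinant human MMP12 activity was read with the fluorogenic FRET reporter substrate LaRee5. Inhibition constants were reported as IC50.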

[2] = Half life in TCN buffer at pH 7.5; type: physicochemical
Summary of the method: (§1)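 Compounds incubated without enzyme in TCN buffer, pH 7.5, at 37 °C. Spontaneous hydrolysis of the N-acylated sulfonamide was followed by HPLC over time, and half-lives (h) were derived from the traces.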

[3] = Stability of compound in heat inactivated fetal calf serum; type: ADME; conditions: cattle
[4] = Stability of compound in fetal calf serum; type: ADME; conditions: cattle
[5] = Drug metabolism in TCN buffer assessed as hydrolysis at pH 7.5; type: physicochemical; summary of the method: as §1

Sequence of Macrophage metalloelastase (P39900 whole entry): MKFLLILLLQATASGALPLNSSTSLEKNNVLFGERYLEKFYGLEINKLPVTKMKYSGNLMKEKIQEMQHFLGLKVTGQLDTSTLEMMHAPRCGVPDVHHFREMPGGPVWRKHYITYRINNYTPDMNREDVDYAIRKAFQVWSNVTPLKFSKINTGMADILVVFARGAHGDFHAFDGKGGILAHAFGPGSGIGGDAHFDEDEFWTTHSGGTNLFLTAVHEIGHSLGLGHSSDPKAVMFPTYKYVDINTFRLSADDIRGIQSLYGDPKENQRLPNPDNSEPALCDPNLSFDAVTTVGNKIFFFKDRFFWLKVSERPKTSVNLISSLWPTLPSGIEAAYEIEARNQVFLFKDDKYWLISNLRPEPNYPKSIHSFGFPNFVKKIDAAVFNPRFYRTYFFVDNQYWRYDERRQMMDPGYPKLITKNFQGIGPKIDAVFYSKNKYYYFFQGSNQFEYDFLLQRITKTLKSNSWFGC

Row | SMILES | IC50 [1] [µM] | half-life [2] [h] | other results
1 | O=C(O)CNS(=O)(=O)c1ccc(-c2ccccc2)cc1 | 0.29 | – | –
2 | COc1ccc(S(=O)(=O)N(CC(=O)O)C(=O)CNC(=O)[C@H](CC(C)C)NC(=O)[C@@H]2CCCN2C(=O)OCc2ccccc2)cc1 | – | 27 | –
3 | COc1ccc(S(=O)(=O)N(CC(=O)N[C@@H](CC(C)C)C(=O)N[C@@H](CCC(=O)O)C(=O)N[C@@H](CCC(=O)O)C(=O)N[C@@H](C)C(N)=O)C(=O)CNC(=O)[C@@H]2CCCN2C(=O)OCc2ccccc2)cc1 | – | 6.4 | –
4 | CC(C)C[C@H](NC(=O)CN(C(=O)[C@H](CC(C)C)NC(=O)[C@@H]1CCCN1C(=O)OCc1ccccc1)S(=O)(=O)c1ccc(-c2ccccc2)cc1)C(=O)N[C@@H](CCC(=O)O)C(=O)N[C@@H](CCC(=O)O)C(=O)N[C@@H](C)C(N)=O | – | 5.1 | Stability [3]: Stable; Stability [4]: Stable
5 | COc1ccc(S(=O)(=O)N(CC(=O)N[C@@H](CC(C)C)C(=O)N[C@@H](CCC(=O)O)C(=O)N[C@@H](CCC(=O)O)C(=O)N[C@@H](C)C(N)=O)C(=O)[C@H](CC(C)C)NC(=O)[C@@H]2CCCN2C(=O)OCc2ccccc2)cc1 | – | 28 | –
6 | CC(C)C[C@H](NC(=O)[C@@H]1CCCN1C(=O)OCc1ccccc1)C(=O)N(CC(=O)O)S(=O)(=O)c1ccc(-c2ccccc2)cc1 | 13 | 27 | Stability [3]: Stable; Stability [4]: Stable
7 | COc1ccc(S(=O)(=O)N(CC(=O)O)C(=O)[C@H](CC(C)C)NC(=O)[C@@H]2CCCN2C(=O)OCc2ccccc2)cc1 | – | 77 | –
8 | COc1ccc(S(=O)(=O)NCC(=O)N[C@@H](CC(C)C)C(=O)N[C@@H](CCC(=O)O)C(=O)N[C@@H](CCC(=O)O)C(=O)N[C@@H](C)C(N)=O)cc1 ({Benzenesulfonyl(4-OMe)}-GLEEA-NH2) | – | – | Drug metabolism [5]: Not Active
9 | CC(C)C[C@H](NC(=O)CNS(=O)(=O)c1ccc(-c2ccccc2)cc1)C(=O)N[C@@H](CCC(=O)O)C(=O)N[C@@H](CCC(=O)O)C(=O)N[C@@H](C)C(N)=O ({Benzenesulfonyl(4-Ph)}-GLEEA-NH2) | 48 | – | Drug metabolism [5]: Not Active
